Source: ChEMBL document CHEMBL2331367, “Alkaloids from Microcos paniculata with cytotoxic and nicotinic receptor antagonistic activities” (J Nat Prod, 2013)
The source made the active and inactive calls. The rule behind the calls is not given here.

Tests used:
[1] = molecular target: Neuronal acetylcholine receptor; alpha4/beta2 (Homo sapiens) (UniProt P17787+P43681); experiment: Antagonist activity at human recombinant alpha4beta2 nAChR expressed in human HEKtsA201 cells assessed as inhibition of epibatidine-stimulated calcium accumulation at 10 uM pretreated and cotreated with epibatidine by fluorescence plate reader analysis; format: cell-based
Procedure, shortened: (§1)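 HEKtsA201 cells stably expressing human α3β4 or α4β2 nAChR, plated 2.0–2.3×10^5/well on poly-L-ornithine 24 h before assay; loaded with Calcium 5 NW dye in HEPES-buffered Krebs, 1 h room temperature. Compound (10 μM) added at 20 s, then 1 μM epibatidine at 60 s while compound remained. Fluorescence (ex 485/em 525 nm) recorded 120 s; net response expressed as % of epibatidine control; triplicates.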

[2] = molecular target: Neuronal acetylcholine receptor; alpha3/beta4 (Homo sapiens) (UniProt P30926+P32297); experiment: Antagonist activity at human recombinant alpha3beta4 nAChR expressed in human HEKtsA201 cells assessed as inhibition of epibatidine-stimulated calcium accumulation at 10 uM pretreated and cotreated with epibatidine by fluorescence plate reader analysis; format: cell-based; procedure, shortened: as §1
HT-29 = experiment: Cytotoxicity against human HT-29 cells assessed as inhibition of cell proliferation after 3 days by SRB assay; format: functional, cell-based; details: HT-29, 72 h
[3] = Cytotoxicity against human CCD-112CoN cells assessed as inhibition of cell proliferation after 3 days by SRB assay; format: cell-based; details: 72 h
Procedure, shortened: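 CCD-112CoN normal human colon cells grown in MEME with 10% FBS, pyruvate, non-essential amino acids, 37 °C 5% CO2; used ~70% confluent, 7,600 cells/well. Serial dilutions added in triplicate (10% DMSO vehicle), incubated 3 days; cells TCA-fixed, stained with 0.4% sulforhodamine B, dye solubilized in 10 mM Tris, absorbance 515 nm; IC50 by non-linear regression.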

[4] = Selectivity ratio of IC50 for human CCD-112CoN cells to IC50 for human HT29 cells; format: ADME, cell-based, HT-29; details: CCD-112CoN cells and HT29 cells, read-out: Ratio IC50

Row | Structure (SMILES) | inhibition [1] | inhibition [2] | IC50 (HT-29) | IC50 [3] | selectivity ratio [4]
1 | COc1cc2c3cc1Oc1cc(ccc1O)C[C@@H]1c4c(cc(OC)c(O)c4Oc4ccc(cc4)C[C@@H]3N(C)CC2)CC[N+]1(C)C | 61% | 54% | – | – | –
2 | CCCC/C=C/C=C/C=C/[C@@H]1CC[C@@H](O)[C@H](C)N1 | 59% | 53% | – | – | –
3 | CCCC/C=C/C=C/C=C/[C@@H]1CC[C@@H](OC(C)=O)[C@H](C)N1C | 44.1% | – | > 10 µM | – | –
4 | CC(=O)O[C@H]1C(=O)[C@@]2(C)[C@H]([C@H](OC(=O)c3ccccc3)[C@]3(O)C[C@H](OC(=O)[C@H](O)[C@@H](NC(=O)c4ccccc4)c4ccccc4)C(C)=C1C3(C)C)[C@]1(OC(C)=O)CO[C@@H]1C[C@@H]2O [PACLITAXEL] | – | – | 0.001 µM | 23 µM | –
5 | CNC1(C)C2CCC(C2)C1(C)C (centres undefined) | 91.8% | 88.3% | – | – | –
6 | CCCC/C=C/C=C/C=C/[C@@H]1CC[C@H](O)[C@H](C)[N+]1(C)[O-] (some centres undefined) [MICROGREWIAPINE C] | 67.3% | 82.8% | > 10 µM | – | –
7 | CCCC/C=C/C=C/C=C/[C@@H]1CC[C@@H](O)[C@H](C)[N+]1(C)[O-] (some centres undefined) [MICROGREWIAPINE B] | 79.3% | 82.7% | > 10 µM | – | –
8 | COc1ccc(CCNC(=O)/C=C/c2ccc(O)c(O)c2)cc1 | 21.8% | 14% | > 10 µM | – | –
9 | O=C(OCC1CCCN(CCCc2ccccc2)C1)c1ccccc1-c1ccccc1 (centres undefined) | 39% | inactive | – | – | –
10 | O=C1c2ccccc2-c2c3c(cc4ccnc1c24)OCO3 [LIRIODENINE] | 13.3% | 19.3% | > 10 µM | – | –
11 | CCCC/C=C/C=C/C=C/[C@@H]1CC[C@@H](O)[C@H](C)N1C [MICROGREWIAPINE A] | 74% | 58.2% | 6.8 µM | 30.4 µM | 4
